Measured values from article PMC4486263 (Journal of biomolecular screening, 2014).
“Also recorded” adds a separate entry of the source. One block for each compound: values may come before it.

Columns and labels:
[1] = target: T1, Six1-Eya2 interaction (Homo sapiens, UniProt O00167+Q15475); test: Counterscreen AlphaScreen assay, Six1-Eya2; assay type: binding; conditions: 20 nM to 50 μM
T1 sequence (Q15475 1-284): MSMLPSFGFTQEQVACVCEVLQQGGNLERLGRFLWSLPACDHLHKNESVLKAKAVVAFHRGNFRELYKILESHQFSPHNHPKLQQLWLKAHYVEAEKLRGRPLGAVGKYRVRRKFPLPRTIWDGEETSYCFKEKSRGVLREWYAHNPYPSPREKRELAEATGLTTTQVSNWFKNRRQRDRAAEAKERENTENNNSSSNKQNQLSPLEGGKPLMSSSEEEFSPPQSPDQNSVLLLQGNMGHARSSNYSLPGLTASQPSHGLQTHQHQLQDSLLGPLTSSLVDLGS
T1 sequence (O00167 1-538): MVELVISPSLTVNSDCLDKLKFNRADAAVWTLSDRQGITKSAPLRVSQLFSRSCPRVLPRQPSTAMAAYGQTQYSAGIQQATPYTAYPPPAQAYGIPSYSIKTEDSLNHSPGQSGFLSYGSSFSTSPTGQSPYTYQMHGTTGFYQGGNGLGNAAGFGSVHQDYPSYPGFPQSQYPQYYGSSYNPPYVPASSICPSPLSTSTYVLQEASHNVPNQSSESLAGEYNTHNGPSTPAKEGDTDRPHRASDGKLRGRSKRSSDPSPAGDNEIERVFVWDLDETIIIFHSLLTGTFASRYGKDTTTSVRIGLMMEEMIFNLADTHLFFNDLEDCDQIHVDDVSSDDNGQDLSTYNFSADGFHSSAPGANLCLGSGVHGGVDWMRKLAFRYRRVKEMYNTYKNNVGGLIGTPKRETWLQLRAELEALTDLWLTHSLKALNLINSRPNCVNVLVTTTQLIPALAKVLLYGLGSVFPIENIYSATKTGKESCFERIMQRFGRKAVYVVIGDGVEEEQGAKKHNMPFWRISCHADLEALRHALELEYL
Procedure, shortened: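 Counterscreen AlphaScreen with 200 nM 6xHis-Eya2 and GST-Six1 in 50 mM Tris pH 8.0, 250 mM NaCl, 0.05% BSA, 0.02% Tween-20. Test compound was added at 20 nM to 50 μM. Glutathione donor and Ni-chelate acceptor beads were added from a 25 ng/μL (each) bead solution. Incubated 2 h at 25 °C, then read in AlphaScreen mode.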

[2] = target: CtBP1-E1A peptide interaction (Homo sapiens, UniProt Q13363); test: Fluorescence polarization assay with FITC-labeled E1A 14-mer peptide; assay type: binding; conditions: for disruption of the CtBP1-peptide interaction (in words): up to 100 μM
[3] = target: T2, CtBP1-E1A interaction (Homo sapiens, UniProt Q13363); test: CtBP1-E1A AlphaScreen assay; assay type: binding; conditions: for disruption of the CtBP1-E1A interaction (in words): up to 100 μM
[4] = system: MEF3 promoter (SIX1 transcriptional complex); test: MEF3 promoter luciferase reporter assay in H1299 cells; assay type: cell-based; conditions: 18 hrs, normalized to Renilla
Procedure, shortened: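 H1299 cells were seeded at 2000 cells/well and adhered overnight. FuGENE 6 transfection used 60 ng/well pGL3-MEF3 promoter, 40 ng/well Six1, 30 ng/well Eya2 and 14 ng/well Renilla luciferase. After 10 h, cells were treated with varying test compound concentrations for 18 h. Dual-luciferase read-out after passive lysis, with Firefly normalised to Renilla.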

[5] = system: CtBP1-mediated repression of the E-cadherin promoter; test: E-cadherin promoter luciferase reporter assay in H1299 cells; assay type: cell-based; conditions: 18 hrs, normalized to Renilla
Procedure, shortened: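 H1299 cells were seeded at 2000 cells/well and adhered overnight. FuGENE 6 transfection used 30 ng/well pGL3-E-cadherin promoter plus 10 ng/well Renilla luciferase. After 10 h, cells were treated with varying test compound concentrations for a further 18 h. Passive lysis, then dual-luciferase measurement with Firefly normalised to Renilla.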

[6] = system: lactate dehydrogenase; test: Lactate dehydrogenase enzymatic assay; assay type: biochemical
Procedure, shortened: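 Lactate dehydrogenase at 5 nM in PBS with 100 μM NADH. Incubated with 5 μM pyruvate or varying test compound concentrations for 1 min at 30 °C. NADH consumption monitored spectrophotometrically at 340 nm; activity as nmol/min/mg protein.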

[7] = target: T2, CtBP1-E1A interaction; test: Competitive ELISA; assay type: binding; conditions: read-out: IC50, disruption of the CtBP1-E1A interaction
Procedure, shortened: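 Plates coated with His-tagged CtBP1 (E. coli-expressed, Ni-affinity then size-exclusion purified) in 50 mM Tris pH 8.0, 250 mM NaCl, 1 h at 25 °C. Blocked 1 h with 1% BSA/0.05% Tween-20 in 50 mM Tris pH 8.0, 250 mM NaCl, 1 mM TCEP. GST-Ad5 E1A was added with increasing test compound concentrations in triplicate for 1 h at 25 °C. Detection used rabbit anti-GST (1:1500), then goat anti-rabbit (1:2500), 1 h each, and ABTS absorbance.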

[8] = target: CtBP1 (Homo sapiens, UniProt Q13363); test: CtBP1 enzymatic assay; assay type: biochemical; conditions: NADH oxidation, 340 nm
Procedure, shortened: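 E. coli-expressed His-CtBP1 (2 μM) in PBS with NADH. Test compound was added at increasing concentrations in 100 μL reactions after a 2 min incubation at 30 °C. Substrate reduction followed as NADH disappearance at 340 nm by spectrophotometer. Activity expressed as nmol NADH/min/mg protein.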

[9] = system: NCI 60 tumor-cell panel; conditions: ref http://dtp.nci.nih.gov/; cited from earlier work

inhibition of the Six1-Eya2 interaction [1]: efficiently inhibited
SMILES: O=C1c2ccccc2C(=O)c2c(NCCc3ccc(O)cc3)ccc(NCCc3ccc(O)cc3)c21 [JFD00244]

IC50 ([2]; read-out: IC50, CtBP1-E1A peptide interaction, 3 μM CtBP1, 5 nM FITC-E1A peptide): 610 ± 120 nM
IC50 [7]: 10000 ± 1300 nM
IC50 ([3]; read-out: IC50, inhibition of the CtBP1-E1A interaction): 2900 nM
maximal activity as CtBP1 substrate [8]: 28.5 ± 4.9 nmol/min/mg protein
SMILES: O=C1C(SCCO)=C(SCCO)C(=O)c2ccccc21 [NSC95397]
inhibition of the Six1-Eya2 interaction [1]: did not inhibit; also recorded: does not inhibit; also recorded: did not detect a loss of AlphaScreen signal
luciferase activity, MEF3 promoter [4]: unaltered; also recorded: has no effect
luciferase activity, E-cadherin promoter [5]: able to disrupt CtBP-mediated transcriptional repression; also recorded: increased with increasing concentrations; also recorded: can reverse CtBP-mediated transcriptional repression
disruption of the CtBP1-peptide interaction (in words) [2]: able to disrupt the interaction; also recorded: efficiently inhibits
inhibition of LDH (pyruvate reduction) ([6]; 5 μM pyruvate, up to 100 μM compound): did not significantly inhibit; also recorded: unable to detect any inhibition; also recorded: unable to inhibit
substrate of LDH (NADH consumption without pyruvate) ([6]; increasing concentrations, no pyruvate): nor did it exhibit significant consumption of NADH; also recorded: did not detect a significant loss in NADH levels
disruption of the CtBP1-E1A interaction (in words) [3]: able to disrupt the interaction; also recorded: efficiently inhibits
average GI50s over all cell lines [9]: 1040 nM

inhibition of the Six1-Eya2 interaction [1]: efficiently inhibited
SMILES: O=C1O/C(=C/Br)CCC1c1cccc2ccccc12 (centres unmarked) [bromoenol lactone]

LDH activity with substrate [6]: 9680 ± 558 nmol/min/mg protein
SMILES: CC(=O)C(=O)O [pyruvate]

The remaining lines, values behind:

SMILES: O.c1cnc2c(c1)ccc1cccnc12 [10-phenanthroline monohydrate]
inhibition of the Six1-Eya2 interaction [1]: efficiently inhibited

SMILES: CCCn1c(=O)c2[nH]c(C3CCCC3)nc2n(CCCOC(=O)c2ccc(S(=O)(=O)F)cc2)c1=O [FSCPX]
inhibition of the Six1-Eya2 interaction [1]: did not inhibit
disruption of the CtBP1-peptide interaction (in words) [2]: inactive; also recorded: unable to disrupt

SMILES: CSCCC(=O)C(=O)O [MTOB, 4-methylthio-2-oxobutanoic acid]
disruption of the CtBP1-peptide interaction (in words) [2]: ineffective at disrupting the interaction; also recorded: unable to inhibit
disruption of the CtBP1-E1A interaction (in words) [3]: ineffective at disrupting the interaction; also recorded: unable to inhibit; also recorded: unable to affect the protein interaction

SMILES: CCCCc1ccc(C(=O)O)nc1 [fusaric acid]
inhibition of the Six1-Eya2 interaction [1]: did not inhibit
disruption of the CtBP1-peptide interaction (in words) [2]: inactive; also recorded: unable to disrupt

SMILES: Nc1c(S(=O)(=O)O)cc(Nc2ccc(Nc3nc(Cl)nc(Nc4cccc(S(=O)(=O)O)c4)n3)c(S(=O)(=O)O)c2)c2c1C(=O)c1ccccc1C2=O [reactive blue 2]
inhibition of the Six1-Eya2 interaction [1]: efficiently inhibited
